Data as given in ChEMBL document CHEMBL1135736, “Synthesis and biological evaluation of a new furo[2,3-h]quinolin-2(1H)-one” (J Med Chem, 2002).

How the values were obtained:
[1] = species: Mus musculus; assay: Mean survival time when 1x10E-6 viable cells were injected and challenge performed 21 days after injection of photoinactivated cells; format: ADME, organism-based; conditions: in vivo, 504 h
Method in brief: (§1)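 Mice, groups of 10, primed by ip injection of 5 × 10^6 Ehrlich cells. Before injection, these cells were photoinactivated with UVA light (2.7 kJ m-2) in the presence of 2 μM drug. Viable untreated Ehrlich cells were given later as the tumor challenge, at varying cell numbers and times after priming. Mortality (%) and mean survival time (days) were recorded.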

[2] = Antiproliferative effect on DNA synthesis of mammalian cells upon UVA irradiation.; format: functional; conditions: light or radiation study, read-out: ID50
Method in brief: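 Ehrlich cells, DNA synthesis inhibition. Cells held with 2 µM drug and exposed to graded UVA doses. ID50 is the UVA dose (kJ m-2) giving 50% inhibition, calculated by probit analysis, pooled from several experiments.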

[3] = species: Mus musculus; assay: Percent mortality observed when 0.3x10E-6 viable cells were injected and challenge performed 15 days after injection of photoinactivated cells; format: organism-based; conditions: in vivo, 360 h; method in brief: as §1
[4] = species: Mus musculus; assay: Mean survival time when 4x10E-6 viable cells were injected and challenge performed 21 days after injection of photoinactivated cells; format: ADME, organism-based; conditions: in vivo, 504 h; method in brief: as §1
[5] = species: Mus musculus; assay: Percent mortality observed when 0.3x10E-6 viable cells were injected and challenge performed 8 days after injection of photoinactivated cells; format: ADME, organism-based; conditions: in vivo, 192 h; method in brief: as §1
[6] = species: Mus musculus; assay: Mean survival time when 0.3x10E-6 viable cells were injected and challenge performed 8 days after injection of photoinactivated cells; format: ADME, organism-based; conditions: in vivo, 192 h; method in brief: as §1
[7] = Antiproliferative effect on clonal growth of mammalian cells upon UVA irradiation.; format: functional; conditions: light or radiation study, read-out: ID50
Method in brief: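 CHO cells, clonal growth (colony-forming) inhibition. Cells given graded UVA doses in the presence of 2 µM drug. Reported ID50 is the UVA dose (kJ m-2) producing 50% inhibition, derived by probit analysis over several experiments.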

[8] = species: Mus musculus; assay: Mean survival time when 0.3x10E-6 viable cells were injected and challenge performed 15 days after injection of photoinactivated cells; format: ADME, organism-based; conditions: in vivo, 360 h; method in brief: as §1
[9] = species: Mus musculus; assay: Mean survival time when 0.3x10E-6 viable cells were injected and challenge performed 21 days after injection of photoinactivated cells; format: ADME, organism-based; conditions: in vivo, 504 h; method in brief: as §1
[10] = species: Mus musculus; assay: Percent mortality observed when 1x10E-6 viable cells were injected and challenge performed 21 days after injection of photoinactivated cells; format: ADME, organism-based; conditions: in vivo, 504 h; method in brief: as §1
[11] = species: Mus musculus; assay: Percent mortality observed when 0.3x10E-6 viable cells were injected and challenge performed 21 days after injection of photoinactivated cells; format: organism-based; conditions: in vivo, 504 h; method in brief: as §1
[12] = species: Mus musculus; assay: Percent mortality observed when 4x10E-6 viable cells were injected and challenge performed 21 days after injection of photoinactivated cells; format: ADME, organism-based; conditions: in vivo, 504 h; method in brief: as §1

Row | SMILES | Mean survival time [1] [days] | IC50 [2] [kJ m-2] | Mortality [3] [%] | Mean survival time [4] [days] | Mortality [5] [%] | Mean survival time [6] [days] | IC50 [7] [kJ m-2] | Mean survival time [8] [days] | Mean survival time [9] [days] | Mortality [10] [%] | Mortality [11] [%] | Mortality [12] [%]
1 | Cc1cc2c(o1)c(C)cc1c(CO)cc(=O)n(C)c12 | 10.6 | 0.65 | 35 | 15.8 | 70 | 21.3 | 0.02 | 25 | > 60 | 30 | 0 | 100
2 | COc1c2occc2cc2ccc(=O)oc12 [METHOXSALEN] |  | 36.6 |  |  |  |  | 0.84 |  |  |  |  | 
